Data as given in ChEMBL document CHEMBL3817742, “Structural Basis for the Selective Binding of Inhibitors to 6-Hydroxymethyl-7,8-dihydropterin Pyrophosphokinase from Staphylococcus aureus and Escherichia coli” (J Med Chem, 2016).
The source made the active and inactive calls. The rule behind the calls is not given here.

Legend:
[1] = molecular target: T1, 2-amino-4-hydroxy-6-hydroxymethyldihydropteridin e pyrophosphokinase (Staphylococcus aureus, UniProt X5EH84); assay: Binding affinity to biotinylated Staphylococcus aureus HPPK in presence of 1 mM ATP by SPR assay
T1 sequence (X5EH84 whole entry): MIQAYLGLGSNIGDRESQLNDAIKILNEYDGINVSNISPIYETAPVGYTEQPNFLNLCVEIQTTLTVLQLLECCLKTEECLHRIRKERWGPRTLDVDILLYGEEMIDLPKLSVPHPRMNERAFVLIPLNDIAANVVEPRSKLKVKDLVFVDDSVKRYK
Summary of the method: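 Enzyme minimally biotinylated via maleimide-activated biotin, captured on streptavidin chip (~3800 RU). 3-fold serial dilutions, top concentration between 3 and 300 μM; 60 s contact at 30 μL·min−1, 60 s dissociation; duplicate or more; double-referenced, globally fitted where limited.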

[2] = molecular target: T2, 2-amino-4-hydroxy-6-hydroxymethyldihydropteridin e pyrophosphokinase (Staphylococcus aureus) (UniProt X5EH84); assay: Binding affinity to AMPCPP-loaded and 15N/13C-labeled Staphylococcus aureus HPPK assessed a induction of 1H-15N chemical shift perturbations by 2D 15N-FAST-HSQC NMR spectrscopy
T2 sequence (whole entry): T1 sequence (X5EH84 whole entry)

[3] = molecular target: T3, 2-amino-4-hydroxy-6-hydroxymethyldihydropteridine pyrophosphokinase (Escherichia coli (strain K12), UniProt P26281); assay: Binding affinity to biotinylated Escherichia coli HPPK expressed in Escherichia coli BL21 (DE3) in presence of 1 mM ATP by SPR assay
T3 sequence (P26281 whole entry): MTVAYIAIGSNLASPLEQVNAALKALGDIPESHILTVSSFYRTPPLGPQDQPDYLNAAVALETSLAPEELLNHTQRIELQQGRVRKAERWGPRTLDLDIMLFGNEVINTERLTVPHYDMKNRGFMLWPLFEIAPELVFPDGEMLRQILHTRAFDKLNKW
Summary of the method: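 N-terminal His6/TEV-cleavable construct expressed in E. coli BL21(DE3), Ni-NTA purified, His-tag cleaved, then size exclusion. Minimally biotinylated via NHS-activated biotin and captured on streptavidin chip (~4900 RU). Analytes in 3-fold serial dilutions, duplicate or more; sensorgrams solvent-corrected, double-referenced.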

[4] = molecular target: T2, 2-amino-4-hydroxy-6-hydroxymethyldihydropteridin e pyrophosphokinase (Staphylococcus aureus); assay: Binding affinity to AMPCPP-loaded and 15N/13C-labeled Staphylococcus aureus HPPK assessed a induction of chemical shift changes in 15N HSQC spectra by HNCA triple resonance 3D NMR spectroscopy

Row | Kd [1] [nM] | Activity [2] | Kd [3] [nM] | Activity [4] | SMILES
1 | 1930 | – | – | – | Nc1nc2[nH]c(SCc3ccc(C(F)(F)F)cc3)nc2c(=O)[nH]1
2 | 1200 | – | 38000 | – | N#Cc1cc(F)ccc1CSc1nc2c(=O)[nH]c(N)nc2[nH]1
3 | 540 | – | 5700 | – | Nc1nc2[nH]c(SCc3ccccc3[N+](=O)[O-])nc2c(=O)[nH]1
4 | – | Active | – | Active | N#Cc1ccc(CSc2nc3nc(N)[nH]c(=O)c3[nH]2)cc1
5 | 950 | – | 2130 | – | Nc1nc2[nH]c(SCc3ccc(Br)cc3)nc2c(=O)[nH]1
6 | 3600 | – | 10100 | – | Cc1cc(CSc2nc3c(=O)[nH]c(N)nc3[nH]2)ccc1F
7 | 3100 | – | 7100 | – | Nc1nc2[nH]c(SCc3cccc(Br)c3)nc2c(=O)[nH]1
8 | 210 | – | 965 | – | Cc1ccc(F)c(CSc2nc3c(=O)[nH]c(N)nc3[nH]2)c1
9 | – | Active | – | Active | Nc1nc2[nH]c(SCc3ccccc3)nc2c(=O)[nH]1
10 | 2600 | – | 26000 | – | Nc1nc2[nH]c(SCc3cccc(C(=O)O)c3)nc2c(=O)[nH]1
11 | 1200 | – | – | – | Nc1nc2[nH]c(SCc3cc(C(F)(F)F)cc(C(F)(F)F)c3)nc2c(=O)[nH]1
12 | 260 | – | 1400 | – | Nc1nc2[nH]c(SCc3ccc(F)cc3F)nc2c(=O)[nH]1
13 | 650 | – | 1800 | – | COc1cccc(CSc2nc3c(=O)[nH]c(N)nc3[nH]2)c1
14 | 380 | – | 1700 | – | Cc1cccc(CSc2nc3c(=O)[nH]c(N)nc3[nH]2)c1
15 | 290 | – | 2000 | – | Nc1nc2[nH]c(SCc3ccc(F)c(F)c3)nc2c(=O)[nH]1
16 | – | – | 160000 | – | Nc1nc2[nH]c(S)nc2c(=O)[nH]1
17 | 1240 | – | 4300 | – | Nc1nc(O)c2[nH]c(SCc3ccc(Cl)cc3)nc2n1
18 | 2760 | – | 52000 | – | COCCSc1nc2c(=O)[nH]c(N)nc2[nH]1
19 | 4600 | – | 68000 | – | Nc1nc2[nH]c(SCCCO)nc2c(=O)[nH]1
20 | 46000 | – | 120000 | – | CCN(C)C(=O)C(C)Sc1nc2c(=O)[nH]c(N)nc2[nH]1 (stereo not drawn)
21 | 220 | – | 2600 | – | Nc1nc2[nH]c(SCc3cccc(F)c3)nc2c(=O)[nH]1
22 | 770 | – | 3500 | – | N#Cc1cccc(CSc2nc3c(=O)[nH]c(N)nc3[nH]2)c1
23 | 3600 | – | 97000 | – | Nc1nc2[nH]c(SCC(O)C(F)(F)F)nc2c(=O)[nH]1 (stereo not drawn)
24 | 1500 | – | 53000 | – | CN(C)C(=O)CSc1nc2c(=O)[nH]c(N)nc2[nH]1
25 | 7900 | – | 23300 | – | Nc1nc2[nH]c(SCCC3OCCCO3)nc2c(=O)[nH]1

Row | Kd [1] [nM] | Activity [2] | Kd [3] [nM] | Activity [4] | SMILES
26 | 1300 | – | – | – | Nc1nc2[nH]c(SCc3ccccc3Cl)nc2c(=O)[nH]1
27 | 2300 | – | 6900 | – | Cc1cc(C)cc(CSc2nc3c(=O)[nH]c(N)nc3[nH]2)c1
28 | – | Active | – | – | Nc1nc2[nH]c(SCc3ccccc3F)nc2c(=O)[nH]1
29 | 2800 | – | 10700 | – | Cc1cccc(CSc2nc3c(=O)[nH]c(N)nc3[nH]2)c1F
30 | 1400 | – | 5800 | – | Nc1nc2[nH]c(SCc3cccc([N+](=O)[O-])c3)nc2c(=O)[nH]1
31 | 570 | – | 1700 | – | Nc1nc2[nH]c(SCc3cccc(Cl)c3)nc2c(=O)[nH]1
32 | 7900 | – | – | – | Nc1nc2[nH]c(SCCN3CCCC3=O)nc2c(=O)[nH]1
33 | 841 | – | 6100 | – | Cc1cccc(CSc2nc3c(=O)[nH]c(N)nc3[nH]2)c1C
34 | 2100 | – | 5300 | – | N#Cc1cc(CSc2nc3c(=O)[nH]c(N)nc3[nH]2)ccc1F
35 | 11000 | – | 74200 | – | CCN(CC)C(=O)CSc1nc2c(=O)[nH]c(N)nc2[nH]1
36 | 300 | – | 950 | – | COc1ccc(CSc2nc3c(=O)[nH]c(N)nc3[nH]2)c(F)c1
37 | 7600 | – | 89200 | – | Nc1nc2[nH]c(SCCO)nc2c(=O)[nH]1
38 | 1970 | – | 16300 | – | Cc1cc(F)ccc1CSc1nc2c(=O)[nH]c(N)nc2[nH]1
39 | 8800 | – | 50000 | – | CNC(=O)CSc1nc2c(=O)[nH]c(N)nc2[nH]1
40 | 510 | – | 23000 | – | N#Cc1ccccc1CSc1nc2c(=O)[nH]c(N)nc2[nH]1
41 | 1500 | – | 8500 | – | Nc1nc2[nH]c(SCc3ccccc3Br)nc2c(=O)[nH]1
42 | 13400 | – | 82000 | – | Nc1nc2[nH]c(SCC(O)CO)nc2c(=O)[nH]1 (stereo not drawn)
43 | 520 | – | 2200 | – | COc1ccc(CSc2nc3c(=O)[nH]c(N)nc3[nH]2)cc1
44 | 470 | – | 2500 | – | Cc1ccccc1CSc1nc2c(=O)[nH]c(N)nc2[nH]1
45 | 1610 | – | 5700 | – | Nc1nc2[nH]c(SCc3cccc(OC(F)(F)F)c3)nc2c(=O)[nH]1
46 | 120 | Active | 1760 | Active | Nc1nc2[nH]c(SCc3c(F)cccc3F)nc2c(=O)[nH]1
47 | 13000 | – | 59400 | – | CC(C)CNC(=O)CSc1nc2c(=O)[nH]c(N)nc2[nH]1
48 | 300 | – | 3900 | – | Nc1nc2[nH]c(SCc3ccc(F)cc3)nc2c(=O)[nH]1
49 | 2100 | – | 5200 | – | Nc1nc2[nH]c(SCc3ccc(OC(F)(F)F)cc3)nc2c(=O)[nH]1
50 | 1700 | – | 12600 | – | Cc1ccc(C)c(CSc2nc3c(=O)[nH]c(N)nc3[nH]2)c1

Row | SMILES | Kd [1] [nM] | Activity [2] | Kd [3] [nM] | Activity [4]
51 | COc1ccc(C(=O)CSc2nc3nc(N)[nH]c(=O)c3[nH]2)cc1 | – | Active | – | –
52 | Nc1nc2[nH]c(SCC(=O)c3ccc(Br)cc3)nc2c(=O)[nH]1 | 570 | – | 700 | –
53 | N#Cc1ccc(CSc2nc3c(=O)[nH]c(N)nc3[nH]2)c(F)c1 | 590 | Active | 2700 | Active
